Results pooled from the literature.
Protocols differ between the studies behind these lines.
COQ8A: Atypical kinase COQ8A, mitochondrial (COQ8A, Homo sapiens, UniProt Q8NI60)
PIK3CD: Phosphatidylinositol 4,5-bisphosphate 3-kinase catalytic subunit delta isoform (PIK3CD, Homo sapiens, UniProt O00329)
NTSR1: Neurotensin receptor type 1 (NTSR1, Homo sapiens, UniProt P30989)
ATP2A1: Sarcoplasmic/endoplasmic reticulum calcium ATPase 1 (ATP2A1, Oryctolagus cuniculus, UniProt P04191)

For Cc1ccc2c(=O)cc(C(=O)Nc3c(C(=O)c4ccc(F)cc4)oc4ccccc34)oc2c1C, the IC50 was 9680 nM (COQ8A; ligand displacement; TR-FRET).
With C=C[C@@]1(C)CC(=O)[C@]2(O)[C@@]3(C)[C@@H](O)CCC(C)(C)[C@@H]3[C@H](O)[C@H](OC(C)=O)[C@@]2(C)O1 the EC50 was 10000 nM (Adenylate cyclase type 5 (ADCY5, Homo sapiens, UniProt O95622); cAMP; agonist; TR-FRET).
The IC50 of CC(C)(C)OC(=O)N1CCN(Cc2ccn(Cc3ccc(Cl)cc3)c(=O)c2O)CC1 is reported as 6180 nM (Lysine-specific demethylase 4E (KDM4E, Homo sapiens, UniProt B2RXH2); enzyme activity; inhibitor; AlphaScreen).
The IC50 of COc1cc2ncnc(N(C)c3ccc4c(c3)/C(=C/c3ccccc3)C(=O)N4C)c2cc1OC (mixture of isomers) is reported as 416 nM (PIK3CD; enzyme activity; inhibitor; ADP detection).
With C[C@]12C[C@H](O)[C@H]3[C@@H](CCC4=CC(=O)CC[C@@]43C)[C@@H]1CC[C@@H]2C(=O)CO the EC50 was 11.3 nM (Mineralocorticoid receptor (NR3C2, Homo sapiens, UniProt P08235); reporter gene; agonist; luciferase).
With CC(C)Oc1ccc(S(=O)(=O)c2ccc(Oc3cc(OCC(N)=O)c(C(=O)C(Cl)Cl)cc3[N+](=O)[O-])cc2)cc1 the IC50 was 140 nM ([Pyruvate dehydrogenase (acetyl-transferring)] kinase isozyme 1, mitochondrial (PDK1, Homo sapiens, UniProt Q15118); enzyme activity; inhibitor; ATP luminescence).
Cc1nc(Nc2ccc3c(c2)C(C)(C)C(=O)N3C)c2ccccc2n1 has an IC50 of 719 nM (PIK3CD; enzyme activity; inhibitor; ADP detection).
For COc1ccccc1C1CCN(c2nc(C3(F)CC3)nc3ccc(N(C)CCN4CCOCC4)cc23)CC1, the EC50 was 7460 nM (NTSR1; β-arrestin recruitment; agonist).
COc1cc2ncnc(Nc3ccc4c(c3)/C(=C/c3ccccc3)C(=O)N4)c2cc1OC gave an IC50 of 700 nM (PIK3CD; enzyme activity; inhibitor; ADP detection).
With COc1cc(/C=C/C(=O)O)ccc1O the Kd was 86000 nM (ATP2A1; binding; fluorescence; pH 7.2).
With NC(=O)c1ncc(N2CCCCC2)nc1Nc1ccc(C2CCN(C[C@H]3CCN(c4ccc5c(c4)C(=O)N(C4CCC(=O)NC4=O)C5=O)C3)CC2)cc1 (stereo partly drawn) the Kd was 18 nM (Tyrosine-protein kinase BTK (BTK, Homo sapiens, UniProt Q06187, T474I); binding; SPR).
CCCn1nc(C)c(-c2cc(C(=O)N3CCc4nc5cc(-c6ccccc6)[nH]n5c(=O)c4C3)[nH]n2)c1C gave an IC50 of 1720 nM (COQ8A; ligand displacement; TR-FRET).
For COc1ccccc1C1CCN(c2nc(C3(C(F)(F)F)CCCC3)nc3ccc(N(C)CCO)cc23)CC1, the EC50 was 18000 nM (NTSR1; β-arrestin recruitment; agonist).
The IC50 of O=C(Nc1nc2n(n1)C(c1ccc(F)cc1)C=C(c1ccccc1)N2)c1cccc([N+](=O)[O-])c1 (stereo not drawn) is reported as 3850 nM (COQ8A; ligand displacement; TR-FRET).
For COc1cc2ncnc(Nc3ccc4c(c3)/C(=C/c3ccccc3)C(=O)N4C)c2cc1OC, the IC50 was 277 nM (PIK3CD; enzyme activity; inhibitor; ADP detection).
For COc1cc(/C=C/C(O)=C/C(=O)/C=C/c2ccc(O)cc2)ccc1O, the Kd was 8000 nM (ATP2A1; binding; fluorescence; pH 7.2).
With Cc1nc(Nc2ccc3c(c2)/C(=C/c2ccccc2Cl)C(=O)N3)c2ccccc2n1 the IC50 was 578 nM (PIK3CD; enzyme activity; inhibitor; ADP detection).
CCc1ccc(NC(=O)CSc2nc(-c3cccc(OC)c3)nc3c2Cc2c(CO)cnc(C)c2O3)cc1 has an IC50 of 2170 nM (COQ8A; ligand displacement; TR-FRET).
